# Source: PubChem
# hERG rescue: hERG rescue from dofetilide block, primary screen, cell-based, CHO-hERG, FluxOR thallium flux, dofetilide IC70; Voltage-gated inwardly rectifying potassium channel KCNH2 (Homo sapiens), Q12809; dofetilide IC70 present; activation (rescue from dofetilide block), less the hit threshold, % at 10 µM; actives 0.51% (n = 310,000);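 active = activation above the mean of controls blocked by dofetilide plus 5 SD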;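 note: thallium influx through hERG after potassium depolarization seen as dye fluorescence rise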
# KCNQ1 pot: potentiators or activators of KCNQ1 channel, primary screen, cell-based, thallium flux, high-throughput; actives 0.35% (n = 310,000); B-score at 10 µM; Potassium voltage-gated channel subfamily KQT member 1 (Homo sapiens), P51787; CHO-K1 KCNQ1, thallium flux FluxOR fluorescence; hits give high values;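 active = fluorescence ratio B-score, a plate-corrected score, at least three library SD, with initial intensity B-score within 5 SD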
#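 System: CHO-K1 cells stably expressing KCNQ1 / Medium: assay buffer for compound exposure, DMSO matched across wells / Reagent: thallium- and potassium-containing depolarizing buffer / Compound: one concentration, matched DMSO / Incubation: 20 min compound pretreatment at room temperature / Measured by: kinetic FluxOR fluorescence, 10 s baseline plus 110 s post-stimulus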
# KCNK3 inh: human KCNK3 channel inhibitors, primary screen, CHO cells, FluxOR thallium flux, B-score | actives 0.84% (n = 340,000) | AID 602410, 2012 | FluxOR fluorescence; hits give low values | B-score at 10 µM | Potassium channel subfamily K member 3 (Homo sapiens), O14649;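 active = B-score under library mean minus 4 SD, starting fluorescence ratio at most library mean plus 5 SD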;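 note: more negative B-score means stronger inhibition of thallium flux through KCNK3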
# KCNQ1 inh: inhibitors of human KCNQ1 channel, primary screen, cell-based, thallium flux, high-throughput; Potassium voltage-gated channel subfamily KQT member 1 (Homo sapiens), P51787; CHO-K1 KCNQ1, FluxOR thallium flux fluorescence; hits give high values; B-score at 10 µM; actives 1.3% (n = 310,000); AID 2642, 2010;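 active = compounds whose thallium flux B-score, printed positive for inhibition, exceeds three library SD while starting fluorescence stays within three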;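 note: channel opened by potassium depolarization with thallium stimulus after 20 min compound exposure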
# KCNK9 inh: KCNK9 potassium channel inhibitors, primary screen, HEK293 cells, thallium flux; Potassium channel subfamily K member 9 (Homo sapiens), Q9NPC2; FluxOR thallium flux fluorescence; hits give low values; B-score at 10 µM; actives 1.2% (n = 310,000); AID 488922, 2010;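 active = ratio B-score over 3 SD below the library mean, with starting fluorescence within 5 SD of its mean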;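 note: negative B-score means less thallium flux so channel inhibition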
# Cl transport mod: KCC2 cotransporter modulators, thallium flux, primary screen, cell-based, HEK293 KCC2, FluoZin-2 fluorescence, MLSMR | KCC2 cells, thallium flux FluoZin-2 fluorescence | actives 2.2% (n = 190,000) | AID 1456, 2008 | Solute carrier family 12 member 5 (Homo sapiens), Q9H2X9 | B-score of Tl+ flux slope (higher = more flux/activation; lower = inhibition) at 10 µM;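 active = thallium flux slope and its plate-corrected score both differing from the plate sample mean at a set confidence after two filtering rounds, in either direction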;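 note: slope of fluorescence scaled to starting intensity during 10 to 20 s after thallium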
# KCNK9 block conf: KCNK9 potassium channel inhibitors, confirmation, HEK293 cells, thallium flux, duplicate | shares compounds with KCNK9 inh | FluxOR thallium flux fluorescence | inhibition, % at 10 µM | actives 43% (n = 4,900) | AID 492992, 2010;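 active = thallium signal inhibited by more than 5 SD of the compound-free buffer control wells, on both duplicate plates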
# Kir21 sel: mouse Kir2.1 channel inhibition, confirmation, selectivity assay for KCNK9 modulator project, cell-based, HEK293, thallium flux; shares compounds with KCNK9 inh; Kir2.1 cells, FluxOR thallium flux fluorescence; inhibition, % at 10 µM; actives 4% (n = 4,900);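 active = thallium signal drop more than 5 SD beyond the mean of the no-compound control wells, seen in both duplicate plates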;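 note: signal is fluorescence rise after thallium addition divided by baseline fluorescence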
# Target sequence (P35561 whole entry, looked up): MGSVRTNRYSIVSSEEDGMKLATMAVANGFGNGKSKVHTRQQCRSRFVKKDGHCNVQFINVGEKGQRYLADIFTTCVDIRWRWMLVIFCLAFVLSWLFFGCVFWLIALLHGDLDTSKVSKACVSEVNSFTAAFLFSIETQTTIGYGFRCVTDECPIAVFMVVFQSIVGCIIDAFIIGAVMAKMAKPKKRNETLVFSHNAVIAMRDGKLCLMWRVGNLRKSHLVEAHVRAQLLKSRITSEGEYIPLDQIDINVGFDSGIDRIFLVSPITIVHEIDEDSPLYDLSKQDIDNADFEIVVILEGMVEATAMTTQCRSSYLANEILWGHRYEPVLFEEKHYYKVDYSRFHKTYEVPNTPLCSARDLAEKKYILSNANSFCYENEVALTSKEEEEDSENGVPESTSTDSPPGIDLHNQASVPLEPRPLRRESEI
# HEK293 Tl ctr: thallium flux in non-induced HEK293 cells, confirmation, counter-screen for KCNK9 inhibitor project, cell-based, second counter screen, non-induced KCNK9-HEK293. shares compounds with KCNK9 inh. FluxOR thallium flux. inhibition, % at 10 µM. actives 40% (n = 4,900);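 active = thallium signal drop beyond 5 SD of the untreated control mean, on both duplicate plates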
# A number is an active result; n = inactive; x = not tested or not shown. A selection: hits, their analogues and other compounds. The true share with any hit is near 4.1%.
SMILES,hERG rescue,KCNQ1 pot,KCNK3 inh,KCNQ1 inh,KCNK9 inh,Cl transport mod,KCNK9 block conf,Kir21 sel,HEK293 Tl ctr
COC(=O)c1nc2cc3c(cc2c(C)c1C(=O)OC)OCO3,n,n,n,n,n,x,x,x,x
CN(CC(=O)Nc1ccc(F)cc1)C(=O)c1ccc(N2C(=O)CCC2=O)cc1,x,x,n,x,x,x,x,x,x
CCOC(=O)c1cccc(N2CC3CNC(=O)C2(C(=O)OC)N3C)c1 (stereo not drawn),x,x,n,x,x,x,x,x,x
O=c1oc2ccccc2cc1-c1csc(NN=C2CCCCC2)n1,n,n,n,n,n,n,n,n,n
Cc1ccc(C)c(N2CCN(C(=O)C3CCCCN3S(=O)(=O)c3ccc(F)cc3)CC2)c1 (stereo not drawn),n,n,n,n,-19,x,30%,n,30%
COc1ccc2cc(Br)ccc2c1CC(=O)NCCCN1CCOCC1,n,n,n,n,n,x,x,x,x
COc1cc(C(=O)N/C(=C/c2ccc(F)cc2)C(=O)NC(C(=O)O)c2ccccc2)cc(OC)c1OC (stereo not drawn),n,n,n,n,n,x,x,x,x
CCOc1cc(CNc2ccc(N3CCOCC3)cc2)cc(Br)c1OCC,n,n,n,n,n,n,x,x,x
CSc1nnc(Cc2sc(-c3ccccc3)nc2-c2ccccc2)o1,n,n,n,n,-8.1,n,n,n,25.0%
O=C(NCCCCc1ccccc1)C12CN(Cc3ccccc3)CC1C(c1cccc([N+](=O)[O-])c1)=NO2 (stereo not drawn),n,n,n,n,n,n,n,n,n
Cc1ccc(C(=O)N/N=C\c2cc3c(cc2Br)OCO3)s1,n,n,n,n,n,n,x,x,x
COC(=O)c1cc(CN2CCN(c3ccccc3C)CC2)ccc1O,n,n,n,n,n,x,n,n,n
COc1ccc(-c2noc(CN3CCC(Cc4ccccc4)CC3)n2)cc1,n,n,n,n,n,n,n,n,n
O=C(Nc1ccccc1)Nc1nc(-c2ccc(Cl)cc2)cs1,n,n,n,n,n,n,x,x,x
CCCCCCCc1n[nH]c(=S)n1Cc1ccccc1,n,n,n,n,n,n,x,x,x
Cc1ccc(S(=O)(=O)n2nccc2-c2c(-c3ccc(Cl)cc3)noc2C)cc1,n,n,n,n,-11.7,n,n,n,36.5%
Cc1ccc(Cl)cc1N(Cc1ccc(C(=O)NCc2cccnc2)cc1)S(=O)(=O)c1ccccc1,n,n,n,n,-8.3,x,n,n,n
CCOc1ccc(OCC)c(Nc2cc(C)nc3ncnn23)c1,n,n,n,n,n,n,n,n,24%
COc1cccc(CN(C)C(=O)c2ccc(Oc3ccccc3)cc2)c1OC,n,n,n,n,n,x,n,n,n
O=C(CCN1C(=O)c2ccccc2S1(=O)=O)NCc1ccccc1Cl,n,n,n,n,n,x,x,x,x
Cc1cc(S(=O)(=O)Nc2c(C)ccc3nsnc23)ccc1F,n,n,n,n,n,n,x,x,x
COc1ccc(C)cc1NC(=O)C(OC(=O)c1cnccn1)c1ccccc1 (stereo not drawn),n,n,n,n,n,x,x,x,x
O=c1c2ccccc2[nH]c(=S)n1Cc1ccccc1Cl,n,n,n,n,n,x,x,x,x
CCOC(=O)C1CCCN(C2=NC(=O)/C(=C/c3ccc(N(C)C)cc3)S2)C1 (stereo not drawn),n,n,n,8,-8.4,x,56%,n,86%
N#Cc1c(-c2cccc(F)c2)cc(-c2ccccc2)nc1Br,n,n,n,n,n,n,x,x,x
SMILES,hERG rescue,KCNQ1 pot,KCNK3 inh,KCNQ1 inh,KCNK9 inh,Cl transport mod,KCNK9 block conf,Kir21 sel,HEK293 Tl ctr
COc1cc(OC)c(OC)cc1CN1CCN(c2ccccc2OC)CC1,n,n,n,n,n,n,x,x,x
CSCCC(NC(=O)c1ccc([N+](=O)[O-])cc1Cl)C(=O)OC1CCCCC1=O (stereo not drawn),n,n,n,n,n,x,x,x,x
COc1ccc(CC(=O)Nc2ccc(C)c(S(=O)(=O)N3CCCCCC3)c2)cc1,x,x,n,x,x,x,x,x,x
CC(C)(C)c1ccc(C(CC(=O)O)NC(=O)Cc2ccc(Cl)cc2)cc1 (stereo not drawn),n,n,n,n,n,x,x,x,x
CCn1c(SCC(=O)NC2CCCC2)nnc1C(C)NC(=O)c1ccccc1Br (stereo not drawn),n,n,n,n,n,x,x,x,x
CN(C)S(=O)(=O)c1cccc(NC(=O)C(c2ccccc2)c2ccccc2)c1,n,n,n,n,n,x,x,x,x
CC(C)NC(C(=O)Nc1cc(Cl)cc(Cl)c1)c1ccccc1 (stereo not drawn),n,n,n,n,-9.27,n,34.0%,n,25.0%
CC(C)C(C)NC(=O)COc1ccc(OCc2ccccc2)cc1 (stereo not drawn),n,n,n,n,n,n,x,x,x
COC(=O)C1=NN(c2ccc(C)cc2)C2C(=O)N(c3ccccc3OC)C(=O)C12 (stereo not drawn),n,n,n,n,n,n,x,x,x
CCn1c(SCC(=O)Nc2ccc(OC)c(S(=O)(=O)N3CCCCC3)c2)nnc1C1CC1,x,x,n,x,x,x,x,x,x
CCN1CCN(C(=O)C2CCN(S(=O)(=O)c3ccc(SC)cc3)CC2)CC1,n,n,n,n,n,x,x,x,x
CCCN(CCC)CC(O)CN(c1ccccc1)S(=O)(=O)c1ccc(C)cc1 (stereo not drawn),n,n,n,n,n,n,x,x,x
O=C(CSC(=S)N1CCCC1)N(Cc1nnc(-c2ccccc2Cl)o1)C1CC1,x,x,n,x,x,x,x,x,x
O=C(Nc1cccc(-c2nc3ccccc3s2)c1)c1cccs1,n,n,n,n,-10.2,n,49.0%,n,25.5%
